Measurements taken from article PMC8853710 (Journal of Enzyme Inhibition and Medicinal Chemistry, 2019).
≈ marks a conversion by molar mass, not a printed value. Where two headings read alike, the source gives them in different places.

Legend:
B16 melanoma cell line = experiment: Cell proliferation; format: cell-based; conditions: for B16 GI ratio: B16 cells, test concentration not given; for IC50: Mus musculus, read-out: IC50, B16 melanoma cell line
Hsp90α = Hsp90α (Homo sapiens, UniProt P07900); experiment: Kinase inhibition assay, Hsp90α; format: biochemical
EGFR = EGFR (Homo sapiens, UniProt P00533); experiment: Kinase inhibition assay, EGFR; format: biochemical
VEGFR2 = VEGFR2 (Homo sapiens, UniProt P35968); experiment: Kinase inhibition assay, VEGFR2; format: biochemical
PI3Kα = PI3Kα (Homo sapiens, UniProt P42336); experiment: Kinase inhibition assay, PI3Kα; format: biochemical
B16 cells [1] = experiment: Transwell Matrigel invasion assay; format: cell-based; conditions: dose-dependent
Method in brief: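 Transwell chambers with 8-μm pores and Matrigel-precoated top chambers were used. B16 cells (1 × 105) in serum-free medium went into the top chamber, with DMEM in the bottom chamber. Invaded cells were stained with crystal violet and counted under a microscope in triplicate.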

B16 cells [2] = experiment: Western blotting of B16 melanoma cell extracts; format: cell-based
Method in brief: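 Total protein was extracted from treated B16 cells, separated by SDS-PAGE (7.5–15% gels, chosen by protein size) and transferred to PVDF. Membranes were blocked with 5% BSA, incubated with primary antibodies on ice overnight, then with HRP-conjugated secondary antibodies for 1 h at room temperature. Bands were detected by ECL. Migration- and invasion-related proteins were assessed at 20 and 40 μg/mL.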

B16 cells [3] = experiment: Cell cycle analysis by PI staining flow cytometry; format: cell-based; conditions: 24 h treatment
B16 cells [4] = experiment: Colony formation assay; format: cell-based; conditions: 8m-incubated B16 cells vs control group
B16 cells [5] = experiment: Wound-healing cell migration assay; format: cell-based; conditions: 24 h of exposure, dose-dependent
Method in brief: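 B16 cells were seeded at 1 × 10^5 per well in 6-well plates in DMEM and grown overnight. Three scratches per well were made with a 200 µl pipette tip. After a PBS wash, serum-free DMEM containing various compound concentrations or DMSO was added. Migration was assessed by light microscopy between 0 h and 24 h.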

B16 cells [6] = experiment: Flow cytometry with annexinV/PI dual staining; format: cell-based; conditions: 24 h incubation
B16 melanoma xenograft = experiment: B16 subcutaneous tumor xenograft model; format: in vivo, C57BL/6J mice; conditions: for tumor growth inhibition ratio: B16 subcutaneous xenograft, C57BL/6J mice, once a day
Method in brief: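 Female C57BL/6J mice, 8–12 weeks old, received B16 cells subcutaneously in the dorsal flank (5 × 105 in 100 μL PBS). Groups of 8 were dosed once a day with test compound or NS control. Tumours were measured every two days and volume was taken as a×b2×0.5. Excised tumours were formalin-fixed, paraffin-embedded, sectioned, and stained for TUNEL, EGFR, Akt, pAkt473 and Ki67.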

[7] = tested on: several cancer cells (B16, HepG2, A549, SW620, MCF-7, Hela); experiment: Cytotoxic activity in several cancer cells; format: cell-based; conditions: Figure 5(A)
Method in brief: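 Cells were kept in DMEM with 10% FBS at 37 °C and 5% CO2 and used in exponential growth. They were seeded at 3–6 × 10^3 cells/well for 24 h, then given DMSO or various compound concentrations for 24 or 48 h. MTT (0.5 mg/mL in medium) was added for 3 h at 37 °C and dissolved in DMSO; absorbance was read at 570 nm. Three experiments, each in triplicate.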

VEGFR2, sequence (P35968 20-1356): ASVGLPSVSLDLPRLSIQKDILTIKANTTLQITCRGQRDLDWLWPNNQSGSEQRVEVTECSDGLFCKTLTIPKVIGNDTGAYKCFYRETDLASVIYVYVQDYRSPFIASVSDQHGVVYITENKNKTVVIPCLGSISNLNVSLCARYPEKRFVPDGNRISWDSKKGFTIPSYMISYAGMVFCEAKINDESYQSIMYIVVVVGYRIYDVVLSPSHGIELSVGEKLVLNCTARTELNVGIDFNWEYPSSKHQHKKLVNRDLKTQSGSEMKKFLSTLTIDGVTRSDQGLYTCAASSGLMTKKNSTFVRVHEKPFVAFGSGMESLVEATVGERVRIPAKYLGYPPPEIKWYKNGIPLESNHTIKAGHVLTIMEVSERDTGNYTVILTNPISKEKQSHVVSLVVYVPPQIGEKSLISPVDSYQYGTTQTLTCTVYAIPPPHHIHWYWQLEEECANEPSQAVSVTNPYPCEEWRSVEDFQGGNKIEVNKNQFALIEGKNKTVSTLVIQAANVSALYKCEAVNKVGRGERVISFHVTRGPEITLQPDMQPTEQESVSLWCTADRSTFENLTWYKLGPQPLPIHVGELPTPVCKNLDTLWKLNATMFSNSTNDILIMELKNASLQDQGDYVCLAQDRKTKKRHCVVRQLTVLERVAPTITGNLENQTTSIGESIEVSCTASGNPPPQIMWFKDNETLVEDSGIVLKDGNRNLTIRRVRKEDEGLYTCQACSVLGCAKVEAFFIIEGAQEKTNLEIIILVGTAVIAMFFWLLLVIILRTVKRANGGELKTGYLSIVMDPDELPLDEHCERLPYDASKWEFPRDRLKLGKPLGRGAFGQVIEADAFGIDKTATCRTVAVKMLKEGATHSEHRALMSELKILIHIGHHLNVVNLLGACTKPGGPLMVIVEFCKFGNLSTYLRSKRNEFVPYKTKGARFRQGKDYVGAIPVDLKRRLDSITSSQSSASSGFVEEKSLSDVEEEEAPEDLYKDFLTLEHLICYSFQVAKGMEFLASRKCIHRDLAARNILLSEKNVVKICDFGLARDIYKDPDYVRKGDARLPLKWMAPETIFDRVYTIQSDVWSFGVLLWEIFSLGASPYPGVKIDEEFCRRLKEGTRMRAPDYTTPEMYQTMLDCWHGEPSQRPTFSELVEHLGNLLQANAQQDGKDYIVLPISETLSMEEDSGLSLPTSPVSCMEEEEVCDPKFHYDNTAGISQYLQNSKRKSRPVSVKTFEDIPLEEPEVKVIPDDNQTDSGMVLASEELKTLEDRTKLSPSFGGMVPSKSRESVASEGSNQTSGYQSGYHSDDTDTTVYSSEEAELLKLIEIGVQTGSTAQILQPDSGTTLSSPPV
EGFR, sequence (P00533 25-1210): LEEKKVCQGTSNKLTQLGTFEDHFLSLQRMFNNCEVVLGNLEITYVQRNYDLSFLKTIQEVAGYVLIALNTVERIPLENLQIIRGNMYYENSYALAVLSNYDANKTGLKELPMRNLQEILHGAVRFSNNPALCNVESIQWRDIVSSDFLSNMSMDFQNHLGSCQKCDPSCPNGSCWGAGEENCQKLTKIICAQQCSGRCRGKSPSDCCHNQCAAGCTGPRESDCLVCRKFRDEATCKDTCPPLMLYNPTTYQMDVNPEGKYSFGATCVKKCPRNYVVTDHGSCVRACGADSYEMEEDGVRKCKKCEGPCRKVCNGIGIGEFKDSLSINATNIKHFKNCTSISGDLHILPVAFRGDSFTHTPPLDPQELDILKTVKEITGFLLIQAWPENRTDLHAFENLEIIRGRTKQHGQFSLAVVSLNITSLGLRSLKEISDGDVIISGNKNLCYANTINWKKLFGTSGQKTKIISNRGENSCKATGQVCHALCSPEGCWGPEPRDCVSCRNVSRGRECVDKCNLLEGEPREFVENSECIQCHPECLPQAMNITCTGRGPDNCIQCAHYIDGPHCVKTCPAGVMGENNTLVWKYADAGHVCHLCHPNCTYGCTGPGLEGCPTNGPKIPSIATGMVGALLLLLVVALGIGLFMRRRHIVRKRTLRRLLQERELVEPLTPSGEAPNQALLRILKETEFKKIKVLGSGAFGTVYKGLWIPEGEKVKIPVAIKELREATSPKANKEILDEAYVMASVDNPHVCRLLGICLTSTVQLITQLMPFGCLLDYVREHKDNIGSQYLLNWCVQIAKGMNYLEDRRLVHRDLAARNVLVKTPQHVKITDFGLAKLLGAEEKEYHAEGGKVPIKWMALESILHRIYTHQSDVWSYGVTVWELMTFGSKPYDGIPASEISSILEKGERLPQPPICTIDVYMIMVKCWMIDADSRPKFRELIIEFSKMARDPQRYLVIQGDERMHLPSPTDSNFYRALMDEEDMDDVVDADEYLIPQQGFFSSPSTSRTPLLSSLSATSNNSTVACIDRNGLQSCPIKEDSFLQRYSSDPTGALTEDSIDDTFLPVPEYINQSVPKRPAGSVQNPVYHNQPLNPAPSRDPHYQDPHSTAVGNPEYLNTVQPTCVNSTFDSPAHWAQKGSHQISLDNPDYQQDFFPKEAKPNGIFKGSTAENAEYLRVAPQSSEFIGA
PI3Kα, sequence (P42336 whole entry): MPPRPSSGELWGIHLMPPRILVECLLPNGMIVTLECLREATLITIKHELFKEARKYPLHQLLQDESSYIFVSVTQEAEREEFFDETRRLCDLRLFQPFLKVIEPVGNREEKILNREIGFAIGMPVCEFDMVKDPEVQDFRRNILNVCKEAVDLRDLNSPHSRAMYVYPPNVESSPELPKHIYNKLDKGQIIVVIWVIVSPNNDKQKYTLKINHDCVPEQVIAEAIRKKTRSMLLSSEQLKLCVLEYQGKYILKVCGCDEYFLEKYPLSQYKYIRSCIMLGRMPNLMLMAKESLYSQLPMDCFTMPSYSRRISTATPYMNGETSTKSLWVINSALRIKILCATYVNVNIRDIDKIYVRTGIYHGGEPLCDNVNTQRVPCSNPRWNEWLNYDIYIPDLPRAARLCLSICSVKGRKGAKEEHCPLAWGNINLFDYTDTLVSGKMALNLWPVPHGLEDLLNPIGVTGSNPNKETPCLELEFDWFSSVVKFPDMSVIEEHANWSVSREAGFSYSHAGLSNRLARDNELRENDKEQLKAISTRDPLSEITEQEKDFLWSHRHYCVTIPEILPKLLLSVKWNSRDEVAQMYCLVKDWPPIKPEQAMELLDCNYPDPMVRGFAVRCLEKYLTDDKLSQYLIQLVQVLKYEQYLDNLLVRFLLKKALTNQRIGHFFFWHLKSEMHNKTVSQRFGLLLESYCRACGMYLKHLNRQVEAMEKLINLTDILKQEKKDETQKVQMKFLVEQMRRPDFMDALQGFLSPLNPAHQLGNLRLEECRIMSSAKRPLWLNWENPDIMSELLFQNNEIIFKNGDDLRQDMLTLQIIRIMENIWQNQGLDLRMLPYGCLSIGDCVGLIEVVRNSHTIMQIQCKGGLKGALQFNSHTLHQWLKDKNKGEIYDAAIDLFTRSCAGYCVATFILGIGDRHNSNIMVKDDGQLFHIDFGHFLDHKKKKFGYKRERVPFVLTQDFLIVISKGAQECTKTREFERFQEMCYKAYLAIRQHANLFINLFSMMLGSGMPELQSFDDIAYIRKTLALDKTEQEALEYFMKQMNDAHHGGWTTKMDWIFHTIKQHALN
PI3Kα, sequence (P27986 whole entry partner): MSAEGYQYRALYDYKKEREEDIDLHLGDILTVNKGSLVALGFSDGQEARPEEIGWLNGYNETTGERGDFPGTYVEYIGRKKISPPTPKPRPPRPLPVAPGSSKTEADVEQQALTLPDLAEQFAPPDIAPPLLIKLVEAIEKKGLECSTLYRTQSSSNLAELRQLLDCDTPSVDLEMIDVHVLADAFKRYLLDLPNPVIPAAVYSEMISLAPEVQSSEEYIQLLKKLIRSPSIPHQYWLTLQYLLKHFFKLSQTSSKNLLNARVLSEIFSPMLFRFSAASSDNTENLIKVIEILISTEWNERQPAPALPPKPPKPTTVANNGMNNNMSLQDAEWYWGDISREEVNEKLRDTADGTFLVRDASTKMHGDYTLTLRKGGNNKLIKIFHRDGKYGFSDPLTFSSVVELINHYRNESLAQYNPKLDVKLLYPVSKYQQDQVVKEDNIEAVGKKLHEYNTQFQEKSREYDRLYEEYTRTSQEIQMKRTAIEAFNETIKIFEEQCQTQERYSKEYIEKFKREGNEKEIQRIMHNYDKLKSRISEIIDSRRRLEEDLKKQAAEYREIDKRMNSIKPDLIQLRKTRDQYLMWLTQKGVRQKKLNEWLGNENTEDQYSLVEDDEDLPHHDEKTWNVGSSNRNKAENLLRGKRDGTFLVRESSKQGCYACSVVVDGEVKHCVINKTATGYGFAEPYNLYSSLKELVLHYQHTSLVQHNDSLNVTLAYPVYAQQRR

Structure (SMILES) | IC50 (Hsp90α) [nM] | IC50 (EGFR) [nM] | IC50 (VEGFR2) [nM] | B16 GI ratio (B16 melanoma cell line) [%] | also measured
CCc1cccc(Nc2ncnc3sc4c(c23)CCN(C(=O)c2cc(C(C)C)c(O)cc2O)C4)c1 [Compound 8a, (2,4-dihydroxy-5-isopropylphenyl)(4-((3-ethylphenyl)amino)-5,8-dihydropyrido[4',3':4,5]thieno[2,3-d]pyrimidin-7(6H)-yl)methanone] | 375 | 60.7 | > 10000 | 26.8 | 
CC(C)c1cc(C(=O)N2CCc3c(sc4ncnc(Nc5ccc(Br)cc5)c34)C2)c(O)cc1O [Compound 8b, (4-((4-bromophenyl)amino)-5,8-dihydropyrido[4',3':4,5]thieno[2,3-d]pyrimidin-7(6H)-yl)(2,4-dihydroxy-5-isopropylphenyl)methanone] | 290 | 49.9 | > 10000 | 33.6 | 
Cc1cccc(Nc2ncnc3sc4c(c23)CCN(C(=O)c2cc(C(C)C)c(O)cc2O)C4)c1 [Compound 8d, (2,4-dihydroxy-5-isopropylphenyl)(4-(m-tolylamino)-5,8-dihydropyrido[4',3':4,5]thieno[2,3-d]pyrimidin-7(6H)-yl)methanone] | 318 | 51.8 | > 10000 | 41.7 | 
CC(C)c1cc(C(=O)N2CCc3c(sc4ncnc(Nc5ccc(Cl)cc5)c34)C2)c(O)cc1O [Compound 8f, (4-((4-chlorophenyl)amino)-5,8-dihydropyrido[4',3':4,5]thieno[2,3-d]pyrimidin-7(6H)-yl)(2,4-dihydroxy-5-isopropylphenyl)methanone] | 318 | 76.6 | > 10000 | 29.5 | 
CC(C)c1cccc(Nc2ncnc3sc4c(c23)CCN(C(=O)c2cc(C(C)C)c(O)cc2O)C4)c1 [Compound 8h, (2,4-dihydroxy-5-isopropylphenyl)(4-((3-isopropylphenyl)amino)-5,8-dihydropyrido[4',3':4,5]thieno[2,3-d]pyrimidin-7(6H)-yl)methanone] | 468 | 380 | > 10000 | 39.1 | 
Cc1ccc(Nc2ncnc3sc4c(c23)CCN(C(=O)c2cc(C(C)C)c(O)cc2O)C4)c(C)c1 [Compound 8i, (2,4-dihydroxy-5-isopropylphenyl)(4-((2,4-dimethylphenyl)amino)-5,8-dihydropyrido[4',3':4,5]thieno[2,3-d]pyrimidin-7(6H)-yl)methanone] | 1640 | 578 | 169 | 24.8 | 
CC(C)c1cc(C(=O)N2CCc3c(sc4ncnc(N5CCOCC5)c34)C2)c(O)cc1O [Compound 8m, (2,4-dihydroxy-5-isopropylphenyl)(4-morpholino-5,8-dihydropyrido[4',3':4,5]thieno[2,3-d]pyrimidin-7(6H)-yl)methanone] |  |  |  |  | cell invasion (Matrigel Transwell) (B16 cells [1]): remarkable decrease; cleavage of apoptosis related proteins (western blot) (B16 cells [2]; B16 cells): cleavage of Caspase-3, Caspase-8, Caspase-9 and PARP; expression levels of Hsp90 client proteins cdc37, CDK4, EGFR, bRaf and cRaf (western blot) (B16 cells [2]; B16 cells): remarkably suppressed; expression levels of Hsp90α and Hsp70 (western blot) (B16 cells [2]; B16 cells): declined; p-Akt (Ser473), p-Akt (Thr308) and total Akt expression (western blot) (B16 cells [2]; B16 cells): downregulated; E-cadherin expression (western blot) (B16 cells [2]; B16 cells, 20, 40 μg/mL): up-regulated; expression of MMPs, vimentin, N-cadherin, β-catenin, ZEB1 (western blot) (B16 cells [2]; B16 cells, 20, 40 μg/mL): remarkably down-regulated; autophosphorylation of PI3Kα (western blot) (B16 cells [2]; B16 cells, total PI3Kα not influenced): inhibited; IC50 (B16 melanoma cell line; B16, 24 h): ~0.56 µg/mL (≈ 1.23 µM); IC50 (B16 melanoma cell line; B16, 48 h): ~0.47 µg/mL (≈ 1.03 µM); cell counts in G1 phase (B16 cells [3]): corresponding descent; cell counts in G2 phase (B16 cells [3]): significantly increased; clone formation, size and number of the colonies (B16 cells [4]): dose-dependent decline; wound areas (cell migration) (B16 cells [5]): minimal changes; apoptotic positive cells (B16 cells [6]): significant increase; apoptotic positive cells in tumor tissue (TUNEL) (B16 melanoma xenograft; B16 xenograft tumor sections, among all therapeutic groups): highest number of apoptotic positive cells; Ki-67 positive cells in tumor tissue (B16 melanoma xenograft; B16 xenograft tumor sections, p < .01): most significant suppression; cytotoxic activity in several cancer cells [7]: most potent in melanoma cells; IC50 (PI3Kα): 48.4 nM
CC(C)c1cc(-c2n[nH]c(=O)n2-c2ccc3c(ccn3C)c2)c(O)cc1O [Ganetespib, reference compound] |  |  |  |  | tumor growth inhibition ratio (B16 melanoma xenograft): 57%
Oc1cccc(-c2nc(N3CCOCC3)c3oc4ncccc4c3n2)c1 [PI-103, reference compound] |  |  |  |  | tumor growth inhibition ratio (B16 melanoma xenograft): 29%

Further molecules by falling IC50 (Hsp90α), results first:

IC50 (Hsp90α) [nM] | IC50 (EGFR) [nM] | IC50 (VEGFR2) [nM] | Structure (SMILES) | B16 GI ratio (B16 melanoma cell line) [%] | also measured
229 | 40.2 | > 10000 | CC(C)c1cc(C(=O)N2CCc3c(sc4ncnc(Nc5cccc(F)c5)c34)C2)c(O)cc1O [Compound 8e, (2,4-dihydroxy-5-isopropylphenyl)(4-((3-fluorophenyl)amino)-5,8-dihydropyrido[4',3':4,5]thieno[2,3-d]pyrimidin-7(6H)-yl)methanone] | 38.9 | 
210 | 71 | > 10000 | COc1cccc(Nc2ncnc3sc4c(c23)CCN(C(=O)c2cc(C(C)C)c(O)cc2O)C4)c1 [Compound 8g, (2,4-dihydroxy-5-isopropylphenyl)(4-((3-methoxyphenyl)amino)-5,8-dihydropyrido[4',3':4,5]thieno[2,3-d]pyrimidin-7(6H)-yl)methanone] | 37.5 | 
207 | 147 | 716 | CC(C)c1cc(C(=O)N2CCc3c(sc4ncnc(Nc5cccc(O)c5)c34)C2)c(O)cc1O [Compound 8j, (2,4-dihydroxy-5-isopropylphenyl)(4-((3-hydroxyphenyl)amino)-5,8-dihydropyrido[4',3':4,5]thieno[2,3-d]pyrimidin-7(6H)-yl)methanone] | 36.0 | 
196 | 37.1 | > 10000 | CC(C)c1cc(C(=O)N2CCc3c(sc4ncnc(Nc5cccc(Cl)c5)c34)C2)c(O)cc1O [Compound 8c, (4-((3-chlorophenyl)amino)-5,8-dihydropyrido[4',3':4,5]thieno[2,3-d]pyrimidin-7(6H)-yl)(2,4-dihydroxy-5-isopropylphenyl)methanone] | 51.2 | 
79.5 |  |  | CC(C)c1cc(C(=O)N2CCc3c(sc4ncnc(N(C)C)c34)C2)c(O)cc1O [Compound 8n, (2,4-dihydroxy-5-isopropylphenyl)(4-(dimethylamino)-5,8-dihydropyrido[4',3':4,5]thieno[2,3-d]pyrimidin-7(6H)-yl)methanone] | 46.7 | IC50 (PI3Kα): 568 nM
65 |  |  | CC(C)c1cc(C(=O)N2CCc3c(sc4ncnc(N5CCCC5)c34)C2)c(O)cc1O [Compound 8l, (2,4-dihydroxy-5-isopropylphenyl)(4-(pyrrolidin-1-yl)-5,8-dihydropyrido[4',3':4,5]thieno[2,3-d]pyrimidin-7(6H)-yl)methanone] | 60.4 | IC50 (PI3Kα): 169 nM
51.9 |  |  | CC(C)c1cc(C(=O)N2CCc3c(sc4ncnc(N5CCCCC5)c34)C2)c(O)cc1O [Compound 8k, (2,4-dihydroxy-5-isopropylphenyl)(4-(piperidin-1-yl)-5,8-dihydropyrido[4',3':4,5]thieno[2,3-d]pyrimidin-7(6H)-yl)methanone] | 65.2 | IC50 (PI3Kα): 133 nM
